Data set [1] deals with SH-SY5Y. Kind of data set: Neuroprotective activity against ATRA-differentiated and 3-NPA induced cell death in human SH-SY5Y cells assessed as cell death at 0.1 uM incubated for 48 hrs by propidium iodide staining based fluorescence assay (reference value: 100%). Type of data set: functional. In outline: (§1)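 ATRA-differentiated SH-SY5Y co-treated with compound and 20 mM 3-nitropropionic acid for 48 h; cell death by propidium iodide fluorescence, 3-NPA-treated signal set to 100 %.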

Data set [2] relates to SH-SY5Y. Kind of data set: Neuroprotective activity against ATRA-differentiated and 3-NPA induced cell death in human SH-SY5Y cells assessed as cell death at 1 uM incubated for 48 hrs by propidium iodide staining based fluorescence assay (reference value: 100%). Type of data set: functional. In outline: as §1
In data set [3] the test system is SH-SY5Y. Nature of the data set: Neuroprotective activity against ATRA-differentiated and 3-NPA induced cell death in human SH-SY5Y cells assessed as cell death at 10 uM incubated for 48 hrs by propidium iodide staining based fluorescence assay (reference value: 100%). Type of data set: functional. The essentials: as §1
In data set [4] the test system is SH-SY5Y. Kind of data set: Cytotoxicity against human SH-SY5Y cells assessed as cell death at 10 uM incubated for 72 hrs by propidium iodide staining based fluorescence assay. Type of data set: toxicity. In outline:
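SH-SY5Y differentiated to neuron-like phenotype with 10 μM all-trans retinoic acid for 48 h, 20 000 cells/well. Compounds from DMSO stocks (DMSO ≤0.5 %) added, then 72 h exposure. Control wells lysed with 1 % Triton X-100 for 1 min, then all wells stained with propidium iodide for fluorescence read-out. Dead-cell proportion expressed relative to Triton X-100-treated control.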

The test system of data set [5] is SH-SY5Y. Nature of the data set: Neuroprotective activity against ATRA-differentiated and MPP+ induced cell death in human SH-SY5Y cells assessed as cell death at 0.1 uM incubated for 24 hrs by propidium iodide staining based fluorescence assay (reference value: 100%). Type of data set: functional. The essentials:
(§2)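 ATRA-differentiated SH-SY5Y co-treated with compound and 5 mM MPP+ for 24 h; cell death by propidium iodide fluorescence, MPP+-treated signal set to 100 %.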

The test system of data set [6] is SH-SY5Y. Nature of the data set: Neuroprotective activity against ATRA-differentiated and MPP+ induced cell death in human SH-SY5Y cells assessed as cell death at 1 uM incubated for 24 hrs by propidium iodide staining based fluorescence assay (reference value: 100%). It is filed as functional. The essentials: as §2
Data set [7] relates to SH-SY5Y. Kind of data set: Neuroprotective activity against ATRA-differentiated and MPP+ induced cell death in human SH-SY5Y cells assessed as cell death at 10 uM incubated for 24 hrs by propidium iodide staining based fluorescence assay (reference value: 100%). It is filed as functional. In outline:
as §2

Each structure is given as a SMILES string.

`CC(=O)N[C@@H](CS)C(=O)O` [ACETYLCYSTEINE]: the results for the Activity in the data set with SH-SY5Y [1], in the data set on SH-SY5Y [2] and with SH-SY5Y [3] were 95.5%, 80.8% and 37%, respectively.

`c1ccc2c(c1)NC1(CCCC1)c1c-2nc2ccccn12`: the Activity stood at 10.1% in the data set on SH-SY5Y [4]; 67.7% with SH-SY5Y [1]; 57.7% in the data set on SH-SY5Y [2]; 54.5% with SH-SY5Y [3]; 63.9% in the data set with SH-SY5Y [5]; 28.2% in the data set with SH-SY5Y [6]. Further, the Activity with SH-SY5Y [7] was found to be 42.6%.

Regarding `Cc1cccn2c3c(nc12)-c1ccccc1NC31CCCC1`, the Activity in the data set on SH-SY5Y [4] amounted to 8.2%; with SH-SY5Y [1], 79.2%; with SH-SY5Y [2], 65.3%; in the data set on SH-SY5Y [3] it was 60.5%; in the data set on SH-SY5Y [5], 86.7%; in the data set on SH-SY5Y [6], 48%. Moreover, the Activity in the data set with SH-SY5Y [7] turned out to be 52.8%.

For `CC1CCC2(CC1)Nc1ccccc1-c1nc3ccccn3c12` (stereo not drawn), the Activity with SH-SY5Y [4] is 12%; in the data set on SH-SY5Y [1], 82.3%; with SH-SY5Y [2], 64.2%; in the data set with SH-SY5Y [3] it was 64.5%; in the data set with SH-SY5Y [5], 67.6%; in the data set with SH-SY5Y [6] it was 33.6%. For the same compound, the Activity with SH-SY5Y [7] was determined as 97.3%.

`c1ccc2c(c1)NC1(CCCCCC1)c1c-2nc2ccccn12`: the Activity in the data set with SH-SY5Y [4] is 10.4%; in the data set with SH-SY5Y [1], 74%; in the data set with SH-SY5Y [2], 69.9%; with SH-SY5Y [3], 69%; in the data set with SH-SY5Y [5], 45.8%; with SH-SY5Y [6], 28.6%. In addition, the Activity in the data set with SH-SY5Y [7] was found to be 73.6%.

On to `Cc1cccn2c3c(nc12)-c1ccccc1NC31CCCCC1`, for which the Activity came out at 9.2% with SH-SY5Y [4]; 76.6% in the data set on SH-SY5Y [1]; 66.1% with SH-SY5Y [2]; 61.8% in the data set with SH-SY5Y [3]; 77.7% with SH-SY5Y [5]; 44.4% in the data set on SH-SY5Y [6]. In addition, the Activity in the data set with SH-SY5Y [7] was found to be 45.6%.

As to `Cc1cccn2c3c(nc12)-c1ccccc1NC3(C)C`, the Activity with SH-SY5Y [4] came out at 11%; in the data set on SH-SY5Y [1], 96.6%; in the data set on SH-SY5Y [2], 69.9%; with SH-SY5Y [3], 56.4%; with SH-SY5Y [5] it was 79.6%; in the data set on SH-SY5Y [6] it was 48.6%. Further, the Activity in the data set with SH-SY5Y [7] turned out to be 70.8%.

Take `Brc1ccc2nc3c(n2c1)C1(CCCCCC1)Nc1ccccc1-3`: the Activity with SH-SY5Y [4] is recorded as 13.5%; in the data set on SH-SY5Y [1] it was 90.7%; in the data set on SH-SY5Y [2], 81.4%; in the data set on SH-SY5Y [3] it was 73.5%; with SH-SY5Y [5], 56.5%; in the data set on SH-SY5Y [6], 43.5%. For the same compound, the Activity with SH-SY5Y [7] came to 96.4%.

For `Cc1ccn2c3c(nc2c1)-c1ccccc1NC3(C)C`, the Activity in the data set on SH-SY5Y [4] came out at 13%; in the data set with SH-SY5Y [1], 86.2%; in the data set with SH-SY5Y [2], 62.4%; with SH-SY5Y [3] it was 52.9%; with SH-SY5Y [5] it was 65.7%; in the data set with SH-SY5Y [6], 46.1%. The Activity with SH-SY5Y [7] was determined as 59.7%.

Take `Cc1cccn2c3c(nc12)-c1ccccc1NC31CCC(C)CC1` (stereo not drawn): the Activity in the data set on SH-SY5Y [4] is listed as 9%; with SH-SY5Y [1] it was 86%; in the data set on SH-SY5Y [2], 65%; in the data set with SH-SY5Y [3] it was 64.5%; with SH-SY5Y [5], 91.8%; in the data set with SH-SY5Y [6], 53%. The Activity in the data set with SH-SY5Y [7] amounted to 94%.

As for `Cc1ccn2c3c(nc2c1)-c1ccccc1NC31CCC(C)CC1` (stereo not drawn), the Activity in the data set with SH-SY5Y [4] is on record as 10.9%; in the data set with SH-SY5Y [1] it was 82.4%; in the data set on SH-SY5Y [2], 66.8%; in the data set with SH-SY5Y [3], 67%; in the data set on SH-SY5Y [5], 61.6%; in the data set with SH-SY5Y [6], 38.4%. The Activity with SH-SY5Y [7] worked out at 105.9%.

The values above are taken from ChEMBL document CHEMBL5608194, “Novel neuroprotective 5,6-dihydropyrido[2',1':2,3]imidazo[4,5-c]quinoline derivatives acting through cholinesterase inhibition and CB2 signaling modulation” (Eur J Med Chem, 2024).
